From ChEMBL document CHEMBL1132183 (J Med Chem, 1999)

What was measured:
[1] = target: T1, 5-hydroxytryptamine receptor 1A (Homo sapiens) (UniProt P08908); test: Agonist efficacy on 5-hydroxytryptamine 1A receptor subtype; format: functional
T1 sequence (whole entry): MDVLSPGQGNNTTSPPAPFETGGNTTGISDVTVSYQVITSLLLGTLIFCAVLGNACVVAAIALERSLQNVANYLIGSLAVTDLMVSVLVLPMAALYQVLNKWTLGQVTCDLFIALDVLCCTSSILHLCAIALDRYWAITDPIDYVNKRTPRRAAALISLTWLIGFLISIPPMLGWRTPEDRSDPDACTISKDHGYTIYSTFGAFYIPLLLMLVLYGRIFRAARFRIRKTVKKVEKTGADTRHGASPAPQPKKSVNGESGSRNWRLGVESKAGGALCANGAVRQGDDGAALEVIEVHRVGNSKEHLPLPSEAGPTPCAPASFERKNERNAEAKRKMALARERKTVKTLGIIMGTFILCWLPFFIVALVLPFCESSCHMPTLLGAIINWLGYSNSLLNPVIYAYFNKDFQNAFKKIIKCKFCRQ
Outline: (§1)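 [35S]GTPγS binding in membranes of HeLa cells stably expressing human 5-HT1A, in 20 mM HEPES, 3 mM MgSO4, 120 mM NaCl pH 7.4. Preincubation 20 min at 30 °C with 30 μM GDP and drug (0.1 nM–100 μM), then 150–250 pM [35S]GTPγS for 30 min at 30 °C. Stimulation above basal was scaled to the 5-HT maximum (100%). Emax and pD2 came from curve fits; triplicate, 2–3 sessions.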

[2] = target: T1, 5-hydroxytryptamine receptor 1A (Homo sapiens); test: Concentration required to obtain 50% maximal stimulation of [35S]GTP gamma-S binding to human cloned 5-HT1A receptors of cell membranes from HeLa cells; format: functional; outline: as §1
[3] = target: T2, Alpha-1A adrenergic receptor (Rattus norvegicus) (UniProt P43140); test: Antagonist activity against Alpha-1A adrenergic receptor (-)-noradrenaline-induced contraction of rat prostatic vas deferens; format: functional, tissue-based
T2 sequence (whole entry): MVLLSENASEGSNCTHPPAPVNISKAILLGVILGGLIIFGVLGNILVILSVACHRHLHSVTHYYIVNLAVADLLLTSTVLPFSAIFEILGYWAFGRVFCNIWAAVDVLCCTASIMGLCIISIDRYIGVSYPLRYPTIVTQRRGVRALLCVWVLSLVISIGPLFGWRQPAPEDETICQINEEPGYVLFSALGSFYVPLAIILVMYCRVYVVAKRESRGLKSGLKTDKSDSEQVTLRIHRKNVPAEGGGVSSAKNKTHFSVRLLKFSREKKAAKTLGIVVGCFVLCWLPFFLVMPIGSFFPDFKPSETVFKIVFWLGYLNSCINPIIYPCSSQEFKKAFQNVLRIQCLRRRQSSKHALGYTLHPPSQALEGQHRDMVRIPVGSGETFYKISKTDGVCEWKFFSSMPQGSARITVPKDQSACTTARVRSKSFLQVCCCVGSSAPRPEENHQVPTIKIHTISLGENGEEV
Outline: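 Isolated rat prostatic vas deferens with 0.01 μM desipramine in the bath. Isotonic cumulative (–)-noradrenaline curves were run at 30-min intervals: first discarded, second as control, then antagonist equilibrated 30 min before a new curve. pKb by Arunlakshana–Schild from dose ratios of EC50, at 2–3 antagonist concentrations, each tested four times.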

[4] = target: T3, Alpha-1A adrenergic receptor (Homo sapiens, UniProt P35348); test: Displacement of [3H]prazosin from human cloned Alpha-1A adrenergic receptor
T3 sequence (P35348 whole entry): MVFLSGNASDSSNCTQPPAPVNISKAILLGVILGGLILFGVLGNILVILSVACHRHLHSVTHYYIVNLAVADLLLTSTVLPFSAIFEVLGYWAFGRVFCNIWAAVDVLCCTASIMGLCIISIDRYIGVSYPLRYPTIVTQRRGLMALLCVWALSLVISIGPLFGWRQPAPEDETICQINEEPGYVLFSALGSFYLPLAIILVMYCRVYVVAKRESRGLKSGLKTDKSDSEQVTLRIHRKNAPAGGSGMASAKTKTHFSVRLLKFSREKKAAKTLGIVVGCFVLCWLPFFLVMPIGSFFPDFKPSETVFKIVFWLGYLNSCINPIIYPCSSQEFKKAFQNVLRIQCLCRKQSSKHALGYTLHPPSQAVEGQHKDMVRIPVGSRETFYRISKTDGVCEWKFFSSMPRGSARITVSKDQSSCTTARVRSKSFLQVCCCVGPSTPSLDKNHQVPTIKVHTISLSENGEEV
Outline: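 CHO cells stably transfected with each human α1 subtype; 30 μg membrane protein in 50 mM Tris-HCl pH 7.4 with 0.1–0.4 nM [3H]prazosin, 30 min at 25 °C. Competitors 1 pM–10 μM. Nonspecific binding defined with 10 μM phentolamine. Filtration, scintillation counting. Ki by Cheng–Prusoff; 2–3 experiments in triplicate.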

[5] = target: D(2) dopamine receptor (Rattus norvegicus, UniProt P61169); test: Displacement of [3H]spiperone from rat brain Dopamine receptor D2
Outline: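 Striata from male Sprague–Dawley rats homogenized in Tris-HCl pH 7.4. Buffer held 10 μM pargiline, 0.1% ascorbic acid, 120 mM NaCl, 5 mM KCl, 2 mM CaCl2, 1 mM MgCl2. Incubated with 0.2–0.6 nM [3H]spiperone for 15 min at 37 °C. Nonspecific binding defined with 1 μM (+)-butaclamol. Filtration, scintillation counting. Ki by Cheng–Prusoff.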

Sequence of D(2) dopamine receptor (P61169 whole entry): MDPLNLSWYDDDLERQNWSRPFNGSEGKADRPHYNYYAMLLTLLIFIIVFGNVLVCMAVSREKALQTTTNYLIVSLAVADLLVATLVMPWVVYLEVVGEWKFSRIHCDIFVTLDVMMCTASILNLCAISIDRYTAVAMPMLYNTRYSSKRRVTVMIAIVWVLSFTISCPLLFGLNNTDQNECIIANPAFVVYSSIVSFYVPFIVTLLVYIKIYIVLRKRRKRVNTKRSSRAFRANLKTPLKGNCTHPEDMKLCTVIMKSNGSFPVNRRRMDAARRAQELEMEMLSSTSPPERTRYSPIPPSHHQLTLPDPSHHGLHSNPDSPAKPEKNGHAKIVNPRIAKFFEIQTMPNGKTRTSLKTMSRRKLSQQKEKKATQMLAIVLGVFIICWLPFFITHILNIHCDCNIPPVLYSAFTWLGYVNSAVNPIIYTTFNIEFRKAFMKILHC

Compound | Max [1] [%] | pD2 [2] | pKb [3] | Ki [4] [nM] | Ki [5] [nM]
O[C@@H]1[C@H](NC[C@@H]2COc3ccccc3O2)CC[C@H]1Oc1ccccc1 | 23 | 5.87 | 6.1 | 77.6 | 6170
O[C@@H]1[C@H](NC[C@H]2COc3ccccc3O2)CC[C@H]1Oc1ccccc1 | 100 | 5.87 | 6.55 | 36.3 | 2400
O[C@H]1[C@@H](NC[C@H]2COc3ccccc3O2)CC[C@@H]1Oc1ccccc1 | 82 | 7.3 | 5.65 | 389 | 2400
O[C@H]1[C@@H](NC[C@@H]2COc3ccccc3O2)CC[C@@H]1Oc1ccccc1 | 96 | 7.96 | < 5 | 955 | 1120
